pEC50, pIC50: −log10 of the molar value.

The term pIC50 denotes the negative decadic logarithm of the IC50, by convention in mol/L. A low value points to a large IC50. What is called pEC50 is the EC50 on a negative log10 scale, so that one unit is a factor of ten.

The first series deals with Mus musculus. Kind of series: Toxicity in C57BL/6 mouse at 10 mg/kg, po after 3 days. It counts as organism-based. Details: dose 10 mg/kg, route oral. To be noted: in vivo, 72 h. The essentials: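 G. lamblia GS/M-infected adult C57BL/6 mice were watched for clinically observable untoward effects across the 3-day treatment period, which consisted of five oral gavage doses at 10 mg/kg in methylcellulose/PBS given from day 2 after infection.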
Take `Cn1c([N+](=O)[O-])cnc1/C=C/c1ccsc1`: the Activity result is “Non-toxic”.

As for `Cn1c([N+](=O)[O-])cnc1CCc1ccccc1`, the Activity result is listed as “Non-toxic”.

The test system of another series is HeLa. Description: Cytotoxicity against human HeLa cells after 2 days by Alamar blue assay. The class given is cell-based. To be noted: 48 h. Background: Resazurin is reduced to fluorescent resorufin, in cell work by metabolically active cells.
Compound `Cn1c([N+](=O)[O-])cnc1/C=C/c1ccc(Cl)cc1` gave a pIC50 of 4.04.

In turn, `Cn1c([N+](=O)[O-])cnc1/C=C/c1ccccc1Br` showed a pIC50 of 4.14.

`Cn1c([N+](=O)[O-])cnc1C(Br)C(Br)c1ccc(Br)cc1` (configuration not stated) had a pIC50 of 5.10.

In turn, `Cc1ccc(C(O)C(O)c2ncc([N+](=O)[O-])n2C)cc1` (configuration not stated) gave a pIC50 of less than 4.00.

With `Cn1c([N+](=O)[O-])cnc1/C=C/c1cccc(Cl)c1`, the negative logarithm of the IC50 (pIC50) was 4.52.

`Cn1c([N+](=O)[O-])cnc1/C=C/c1ccccc1Cl` showed a pIC50 of less than 4.00.

In the case of `Cc1ccc(CCc2ncc([N+](=O)[O-])n2C)cc1`, the pIC50 was less than 4.00.

The compound `COc1cccc(/C=C/c2ncc([N+](=O)[O-])n2C)c1` had a pIC50 of less than 4.00.

In the case of `Cn1c([N+](=O)[O-])cnc1/C=C/c1ccc(Cl)cc1Cl`, the pIC50 is less than 4.00.

`Cn1c([N+](=O)[O-])cnc1/C=C/c1ccccc1I`: the pIC50 was less than 4.00.

Consider `Cn1c([N+](=O)[O-])cnc1C(O)C(O)c1ccc(Br)cc1` (configuration not stated), for which the pIC50 was 4.04.

`Cn1c([N+](=O)[O-])cnc1/C=C/c1ccc2c(c1)OCO2` gave a pIC50 of 4.13.

Regarding `Cn1c([N+](=O)[O-])cnc1/C=C/c1cccs1`, the pIC50 is 4.04.

On to `Cn1c([N+](=O)[O-])cnc1/C=C/c1ccsc1`, for which the pIC50 is less than 4.00.

`Cn1c([N+](=O)[O-])cnc1CCc1ccccc1` gave a pIC50 of less than 4.00.

Tested on in another series: not listed separately
Description: Therapeutic index, ratio of IC50 for human HeLa cells to EC50 for Giardia lamblia trophozoites isolates. The settings on record: read-out: Ratio IC50/EC50. The class given is cell-based.
Turning to `Cn1c([N+](=O)[O-])cnc1/C=C/c1ccc(Cl)cc1`, the selectivity ratio stood at 1740.

With `Cn1c([N+](=O)[O-])cnc1/C=C/c1ccccc1Br`, the selectivity ratio was 1480.

Turning to `Cn1c([N+](=O)[O-])cnc1C(Br)C(Br)c1ccc(Br)cc1` (configuration not stated), the selectivity ratio is 23.

Take `Cc1ccc(C(O)C(O)c2ncc([N+](=O)[O-])n2C)cc1` (configuration not stated): the selectivity ratio is greater than 120.

`Cn1c([N+](=O)[O-])cnc1/C=C/c1cccc(Cl)c1`: the selectivity ratio is 1380.

As for `Cn1c([N+](=O)[O-])cnc1/C=C/c1ccccc1Cl`, the selectivity ratio is greater than 1380.

Take `Cc1ccc(CCc2ncc([N+](=O)[O-])n2C)cc1`: the selectivity ratio is greater than 357.

Consider `COc1cccc(/C=C/c2ncc([N+](=O)[O-])n2C)c1`, for which the selectivity ratio is greater than 646.

Turning to `Cn1c([N+](=O)[O-])cnc1/C=C/c1ccc(Cl)cc1Cl`, the selectivity ratio is greater than 427.

Turning to `Cn1c([N+](=O)[O-])cnc1/C=C/c1ccccc1I`, the selectivity ratio is greater than 1660.

Take `Cn1c([N+](=O)[O-])cnc1C(O)C(O)c1ccc(Br)cc1` (configuration not stated): the selectivity ratio worked out at 208.

With `Cn1c([N+](=O)[O-])cnc1/C=C/c1ccc2c(c1)OCO2`, the selectivity ratio amounted to 1070.

For `Cn1c([N+](=O)[O-])cnc1/C=C/c1cccs1`, the selectivity ratio turned out to be 1120.

Consider `Cn1c([N+](=O)[O-])cnc1/C=C/c1ccsc1`, for which the selectivity ratio was greater than 1020.

Regarding `Cn1c([N+](=O)[O-])cnc1CCc1ccccc1`, the selectivity ratio is greater than 474.

The subject of a further series is Giardia intestinalis. Description: Antigiardial activity against metronidazole-sensitive Giardia lamblia isolate 106 trophozoite after 2 days by bactiter-glo viability assay. It counts as functional, organism-based. The settings on record: Giardia duodenalis, isolate 106, 48 h. The essentials:
(§1)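 Trophozoites from mid-log cultures in TYI-S-33 with 10% bovine serum and 1 mg/mL bovine bile, grown anaerobically. Mz-resistant lines kept on 50 μM Mz but grown without it for 2–3 days beforehand. 1000–2000 cells/well, 1:3 serial dilutions, final 20 μM to 0.4 nM. 2 days at 37 °C anaerobically. ATP luminescence read-out. EC50 taken by graphic extrapolation of concentration–response curves. Mean ± SE of three experiments.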
`Cn1c([N+](=O)[O-])cnc1/C=C/c1ccc(Cl)cc1` had a pEC50 of 6.59.

`Cn1c([N+](=O)[O-])cnc1/C=C/c1ccccc1Br` gave a pEC50 of 6.55.

The compound `Cn1c([N+](=O)[O-])cnc1C(Br)C(Br)c1ccc(Br)cc1` (configuration not stated) showed a pEC50 of 5.54.

The compound `Cn1c([N+](=O)[O-])cnc1/C=C/c1ccccc1Cl` showed a pEC50 of 6.60.

For `Cn1c([N+](=O)[O-])cnc1/C=C/c1ccsc1`, the pEC50 is 6.41.

As for `Cn1c([N+](=O)[O-])cnc1CCc1ccccc1`, the negative logarithm of the EC50 (pEC50) is 5.59.

Another series has as its system Giardia intestinalis. Kind of series: Antigiardial activity against metronidazole-resistant Giardia lamblia isolate 713 trophozoite after 2 days by bactiter-glo viability assay. The class given is functional, organism-based. The settings on record: Giardia duodenalis, isolate 713, 48 h. The essentials: as §1
`Cn1c([N+](=O)[O-])cnc1/C=C/c1ccc(Cl)cc1` gave a pEC50 of 7.44.

`Cn1c([N+](=O)[O-])cnc1/C=C/c1ccccc1Br` had a pEC50 of 7.74.

The compound `Cn1c([N+](=O)[O-])cnc1C(Br)C(Br)c1ccc(Br)cc1` (configuration not stated) had a pEC50 of 6.74.

For the compound `Cn1c([N+](=O)[O-])cnc1/C=C/c1ccccc1Cl`, the negative-log EC50 (pEC50) was 7.52.

In the case of `Cn1c([N+](=O)[O-])cnc1/C=C/c1ccsc1`, the pEC50 is 7.61.

With `Cn1c([N+](=O)[O-])cnc1CCc1ccccc1`, the pEC50 is 6.99.

The next series has as its system Giardia intestinalis. Description: Antigiardial activity against metronidazole-resistant Giardia lamblia isolate 106 trophozoite after 2 days by bactiter-glo viability assay. It counts as functional, organism-based. To be noted: Giardia duodenalis, isolate 106, 48 h. The essentials: as §1
`Cn1c([N+](=O)[O-])cnc1/C=C/c1ccc(Cl)cc1`: the pEC50 is 7.14.

Take `Cn1c([N+](=O)[O-])cnc1/C=C/c1ccccc1Br`: the pEC50 was 7.38.

Take `Cn1c([N+](=O)[O-])cnc1C(Br)C(Br)c1ccc(Br)cc1` (configuration not stated): the pEC50 was 6.67.

For the compound `Cn1c([N+](=O)[O-])cnc1/C=C/c1ccccc1Cl`, the pEC50 was 7.22.

Consider `Cn1c([N+](=O)[O-])cnc1/C=C/c1ccsc1`, for which the pEC50 was 7.04.

With `Cn1c([N+](=O)[O-])cnc1CCc1ccccc1`, the pEC50 was 6.76.

A further series concerns Giardia intestinalis. Description: Antigiardial activity against metronidazole-sensitive Giardia lamblia isolate 713 trophozoite after 2 days by bactiter-glo viability assay. The class given is functional, organism-based. The settings on record: Giardia duodenalis, isolate 713, 48 h. The essentials: as §1
`Cn1c([N+](=O)[O-])cnc1/C=C/c1ccc(Cl)cc1` showed a pEC50 of 6.84.

The compound `Cn1c([N+](=O)[O-])cnc1/C=C/c1ccccc1Br` had a pEC50 of 6.93.

Compound `Cn1c([N+](=O)[O-])cnc1C(Br)C(Br)c1ccc(Br)cc1` (configuration not stated) showed a negative-log EC50 (pEC50) of 6.32.

Compound `Cn1c([N+](=O)[O-])cnc1/C=C/c1ccccc1Cl` had a pEC50 of 6.94.

Compound `Cn1c([N+](=O)[O-])cnc1/C=C/c1ccsc1` showed a negative-log EC50 (pEC50) of 5.98.

`Cn1c([N+](=O)[O-])cnc1CCc1ccccc1` gave a pEC50 of 5.30.

A further series relates to Giardia intestinalis. Description: Antigiardial activity against Giardia lamblia trophozoites isolates after 2 days by bactiter-glo viability assay. The class given is functional, organism-based. To be noted: Giardia duodenalis, 48 h; read-out: EC50.
As for `Cn1c([N+](=O)[O-])cnc1/C=C/c1ccc2c(c1)OCO2`, the pEC50 is 7.16.

Staying with this series, now noted: Giardia duodenalis, 48 h; read-out: pEC50 (converted).
With `Cn1c([N+](=O)[O-])cnc1/C=C/c1ccc(Cl)cc1`, the EC50 was 52.5 nM.

As for `Cn1c([N+](=O)[O-])cnc1/C=C/c1ccccc1Br`, the EC50 was 49 nM.

On to `Cn1c([N+](=O)[O-])cnc1C(Br)C(Br)c1ccc(Br)cc1` (configuration not stated), for which the EC50 was 347 nM.

Turning to `Cc1ccc(C(O)C(O)c2ncc([N+](=O)[O-])n2C)cc1` (configuration not stated), the EC50 was 832 nM.

In the case of `Cn1c([N+](=O)[O-])cnc1/C=C/c1cccc(Cl)c1`, the EC50 was 21.9 nM.

Consider `Cn1c([N+](=O)[O-])cnc1/C=C/c1ccccc1Cl`, for which the EC50 was 72.4 nM.

For `Cc1ccc(CCc2ncc([N+](=O)[O-])n2C)cc1`, the EC50 was 282 nM.

As for `COc1cccc(/C=C/c2ncc([N+](=O)[O-])n2C)c1`, the EC50 was 155 nM.

On to `Cn1c([N+](=O)[O-])cnc1/C=C/c1ccc(Cl)cc1Cl`, for which the EC50 is 234 nM.

Regarding `Cn1c([N+](=O)[O-])cnc1/C=C/c1ccccc1I`, the EC50 was 60.3 nM.

Turning to `Cn1c([N+](=O)[O-])cnc1C(O)C(O)c1ccc(Br)cc1` (configuration not stated), the EC50 was 447 nM.

Turning to `Cn1c([N+](=O)[O-])cnc1/C=C/c1ccc2c(c1)OCO2`, the EC50 is 69.2 nM.

With `Cn1c([N+](=O)[O-])cnc1/C=C/c1cccs1`, the EC50 was 81.3 nM.

For `Cn1c([N+](=O)[O-])cnc1/C=C/c1ccsc1`, the EC50 was 97.7 nM.

As for `Cn1c([N+](=O)[O-])cnc1CCc1ccccc1`, the EC50 was 209 nM.

The values are drawn from ChEMBL document CHEMBL1137002, “Synthesis and electrochemistry of 2-ethenyl and 2-ethanyl derivatives of 5-nitroimidazole and antimicrobial activity against Giardia lamblia” (J Med Chem, 2009).
